The record followed here is ChEMBL document CHEMBL1687708, “Efficacy of oritavancin in a murine model of Bacillus anthracis spore inhalation anthrax” (Antimicrob Agents Chemother, 2008).

Converted amounts (≈) assume the structure as drawn.

Series [1] deals with Bacillus cereus. The series is described as follows: Antimicrobial activity against Bacillus cereus ATCC 4342 selected after 20 daily cycles of drug selection followed by 5 days of nonselective growth by broth microdilution method. In kind it is functional. Conditions: ATCC 4342, 120 h. An outline of the steps:
(§1)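 B. cereus ATCC 4342 went through stepwise selection for 20 cycles in cation-adjusted Mueller-Hinton broth with doubling drug dilutions. Each cycle was seeded from the previous day's 0.5× MIC wells, in two independent rounds per drug. Selectants showing a fourfold or greater MIC rise were passaged 5 days without drug. Their MICs were then read alongside the parent strain. Oritavancin assays carried 0.002% polysorbate 80 throughout.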

The subject of series [2] is Bacillus cereus. Briefly: Ratio of MIC for Bacillus cereus ATCC 4342 selected after 20 daily cycles of drug selection followed by 5 days of nonselective growth to MIC for Bacillus cereus ATCC 4342. Format: functional. An outline of the steps:
as §1

Series [3] relates to Bacillus cereus. The series is described as follows: Antimicrobial activity against Bacillus cereus ATCC 4342 by broth microdilution method. Format: functional. An outline of the steps:
as §1

The test system of series [4] is Bacillus anthracis. The series is described as follows: Antimicrobial activity against Bacillus anthracis infected mouse spore inhalation anthrax model assessed as survival rate at 50 mg/kg, iv administered as single dose treated 24 hrs postinfection. In kind it is functional.
Series [5] deals with Bacillus anthracis. Briefly: Antimicrobial activity against Bacillus anthracis infected mouse spore inhalation anthrax model assessed as survival rate at 0.1 mg/kg, ip every 48 hrs for 14 days treated 24 hrs postinfection measured on day 3. To be noted: route intraperitoneal. In kind it is functional.
Series [6] has as its system Bacillus anthracis. Briefly: Antimicrobial activity against Bacillus anthracis infected mouse spore inhalation anthrax model assessed as bacterial load per gram of lung tissue at 50 mg/kg, iv administered as single dose treated 42 hrs postinfection. In kind it is functional.
Series [7] has as its system Bacillus anthracis. Briefly: Antimicrobial activity against Bacillus anthracis by broth microdilution method in presence of polysorbate-80. In kind it is functional.
The subject of series [8] is Bacillus anthracis. Briefly: Antimicrobial activity against Bacillus anthracis Ames by broth microdilution method in presence of polysorbate-80. In kind it is functional.
Series [9] relates to Mus musculus. The series is described as follows: fAUC (0.25 to 72 hrs) in Bacillus anthracis infected mouse spore inhalation anthrax model at 32 mg/kg, iv administered as single dose. Format: ADME, organism-based. Set-up: dose 32 mg/kg, route intravenous. Conditions: in vivo.
The test system of series [10] is Mus musculus. Briefly: fAUC (0.25 to 72 hrs) in Bacillus anthracis infected mouse spore inhalation anthrax model at 32 mg/kg, ip administered as single dose. Format: ADME, organism-based. Also on record: dose 32 mg/kg, route intraperitoneal. Conditions: in vivo.
For series [11], the system named is Bacillus anthracis. The series is described as follows: Antimicrobial activity against Bacillus anthracis infected mouse spore inhalation anthrax model assessed as bacterial load per gram of lung tissue at 5 mg/kg, iv administered as single dose treated 24 hrs postinfection. In kind it is functional.
For series [12], the system named is Bacillus anthracis. The series is described as follows: Antimicrobial activity against Bacillus anthracis infected mouse spore inhalation anthrax model assessed as bacterial load per gram of lung tissue at 0.3 mg/kg, ip every 48 hrs for 14 days treated 24 hrs postinfection. To be noted: route intraperitoneal. Format: functional.
The test system of series [13] is Bacillus anthracis. Briefly: Antimicrobial activity against Bacillus anthracis infected mouse spore inhalation anthrax model assessed as bacterial load per gram of lung tissue at 15 mg/kg, iv administered as single dose treated 24 hrs postinfection. In kind it is functional.
In series [14] the test system is Bacillus anthracis. Briefly: Antimicrobial activity against Bacillus anthracis infected mouse spore inhalation anthrax model assessed as bacterial load per gram of lung tissue at 50 mg/kg, iv administered as single dose treated 24 hrs before infection. In kind it is functional.
The test system of series [15] is Bacillus anthracis. The series is described as follows: Antimicrobial activity against Bacillus anthracis infected mouse spore inhalation anthrax model assessed as survival rate at 50 mg/kg, iv administered as single dose treated 7 days before infection measured on 33 days postinfection. Format: functional.
In series [16] the test system is Bacillus anthracis. Briefly: Antimicrobial activity against Bacillus anthracis infected mouse spore inhalation anthrax model assessed as bacterial load per gram of lung tissue at 50 mg/kg, iv administered as single dose treated 7 days before infection. Format: functional.
The test system of series [17] is Bacillus anthracis. Briefly: Antimicrobial activity against Bacillus anthracis infected mouse spore inhalation anthrax model assessed as bacterial load per gram of lung tissue at 10 mg/kg, ip every 48 hrs for 14 days treated 24 hrs postinfection. Format: functional. To be noted: route intraperitoneal.
Series [18] relates to Bacillus anthracis. Briefly: Antimicrobial activity against Bacillus anthracis infected mouse spore inhalation anthrax model assessed as survival rate at 5 mg/kg, iv administered as single dose treated 24 hrs postinfection. Format: functional.
The test system of series [19] is Mus musculus. Briefly: Free peak concentration in Bacillus anthracis infected mouse spore inhalation anthrax model at 32 mg/kg, ip administered as single dose. To be noted: in vivo. In kind it is ADME, organism-based. Set-up: dose 32 mg/kg, route intraperitoneal.
Series [20] relates to Bacillus anthracis. The series is described as follows: Antimicrobial activity against Bacillus anthracis infected mouse spore inhalation anthrax model assessed as bacterial load per gram of lung tissue at 10 mg/kg, ip every 48 hrs for 14 days treated 48 hrs postinfection. Format: functional. Conditions: route intraperitoneal.
Series [21] has as its system Bacillus anthracis. The series is described as follows: Antimicrobial activity against Bacillus anthracis infected mouse spore inhalation anthrax model assessed as survival rate at 3 mg/kg, ip every 48 hrs for 14 days treated 24 hrs postinfection. In kind it is functional. Conditions: route intraperitoneal.
The subject of series [22] is Bacillus anthracis. The series is described as follows: Antimicrobial activity against Bacillus anthracis infected mouse spore inhalation anthrax model assessed as survival rate at 10 mg/kg, ip every 48 hrs for 14 days treated 24 hrs postinfection. Format: functional. To be noted: route intraperitoneal.
Series [23] concerns Bacillus anthracis. Briefly: Antimicrobial activity against Bacillus anthracis infected mouse spore inhalation anthrax model assessed as bacterial load per gram of lung tissue at 10 mg/kg, ip every 48 hrs for 14 days treated 36 hrs postinfection. Conditions: route intraperitoneal. Format: functional.
Series [24] relates to Bacillus anthracis. Briefly: Antimicrobial activity against Bacillus anthracis infected mouse spore inhalation anthrax model assessed as bacterial load per gram of lung tissue at 3 mg/kg, ip every 48 hrs for 14 days treated 24 hrs postinfection. Format: functional. To be noted: route intraperitoneal.
In series [25] the test system is Bacillus anthracis. Briefly: Antimicrobial activity against Bacillus anthracis infected mouse spore inhalation anthrax model assessed as survival rate at 10 mg/kg, ip every 48 hrs for 14 days treated 48 hrs postinfection. In kind it is functional. To be noted: route intraperitoneal.
In series [26] the test system is Bacillus anthracis. Briefly: Antimicrobial activity against Bacillus anthracis infected mouse spore inhalation anthrax model assessed as survival rate at 10 mg/kg, ip every 48 hrs for 14 days treated 36 hrs postinfection. In kind it is functional. Conditions: route intraperitoneal.
Series [27] deals with Bacillus anthracis. The series is described as follows: Antimicrobial activity against Bacillus anthracis infected mouse spore inhalation anthrax model assessed as bacterial load per gram of lung tissue at 50 mg/kg, iv administered as single dose treated 24 hrs postinfection. Format: functional.
The subject of series [28] is Bacillus anthracis. The series is described as follows: Antimicrobial activity against Bacillus anthracis infected mouse spore inhalation anthrax model. Format: functional. Conditions: inhaled or nasal.
The subject of series [29] is Bacillus anthracis. Briefly: Antimicrobial activity against Bacillus anthracis infected mouse spore inhalation anthrax model assessed as bacterial load per gram of lung tissue at 30 mg/kg, ip every 48 hrs for 14 days treated 24 hrs postinfection. In kind it is functional. Conditions: route intraperitoneal.
In series [30] the test system is Bacillus anthracis. The series is described as follows: Antimicrobial activity against Bacillus anthracis infected mouse spore inhalation anthrax model assessed as survival rate at 15 mg/kg, iv administered as single dose treated 24 hrs postinfection. Format: functional.
In series [31] the test system is Bacillus anthracis. The series is described as follows: Antimicrobial activity against Bacillus anthracis infected mouse spore inhalation anthrax model assessed as survival rate at 30 mg/kg, ip every 48 hrs for 14 days treated 24 hrs postinfection. In kind it is functional. To be noted: route intraperitoneal.
Series [32] relates to Bacillus anthracis. Briefly: Antimicrobial activity against Bacillus anthracis infected mouse spore inhalation anthrax model assessed as survival rate at 0.3 mg/kg, ip every 48 hrs for 14 days treated 24 hrs postinfection. Conditions: route intraperitoneal. Format: functional.
For series [33], the system named is Bacillus anthracis. Briefly: Antimicrobial activity against Bacillus anthracis infected mouse spore inhalation anthrax model assessed as bacterial load per gram of lung tissue at 50 mg/kg, iv administered as single dose treated 28 days before infection. In kind it is functional.
Series [34] concerns Bacillus anthracis. The series is described as follows: Antimicrobial activity against Bacillus anthracis infected mouse spore inhalation anthrax model assessed as survival rate at 50 mg/kg, iv administered as single dose treated 28 days before infection measured on 22 days postinfection. Format: functional.
The species entered for series [35] is Mus musculus. To be noted: in vivo, ip, 1.2 mg/kg.
The test system of series [36] is Bacillus anthracis. The series is described as follows: Antimicrobial activity against Bacillus anthracis infected mouse spore inhalation anthrax model assessed as survival rate at 0.1 mg/kg, ip every 48 hrs for 14 days treated 24 hrs postinfection. To be noted: route intraperitoneal. In kind it is functional.
Series [37] relates to Bacillus anthracis. The series is described as follows: Antimicrobial activity against Bacillus anthracis infected mouse spore inhalation anthrax model assessed as survival rate at 1 mg/kg, ip every 48 hrs for 14 days treated 24 hrs postinfection. Format: functional. To be noted: route intraperitoneal.
Series [38] concerns Bacillus anthracis. The series is described as follows: Ratio of MIC90 for Bacillus anthracis in presence of polysorbate-80 to MIC90 for Bacillus anthracis. Format: functional.
Series [39] deals with Bacillus anthracis. The series is described as follows: Antimicrobial activity against Bacillus anthracis infected mouse spore inhalation anthrax model assessed as bacterial load per gram of lung tissue at 1 mg/kg, ip every 48 hrs for 14 days treated 24 hrs postinfection. In kind it is functional. To be noted: route intraperitoneal.
Series [40] deals with Bacillus anthracis. Briefly: Antimicrobial activity against Bacillus anthracis infected mouse spore inhalation anthrax model assessed as bacterial load per gram of lung tissue at 50 mg/kg, iv administered as single dose treated 14 days before infection. Format: functional.
The subject of series [41] is Mus musculus. Briefly: Free peak concentration in Bacillus anthracis infected mouse spore inhalation anthrax model at 32 mg/kg, iv administered as single dose. In kind it is ADME, organism-based. Conditions: in vivo. Set-up: dose 32 mg/kg, route intravenous.
The subject of series [42] is Bacillus anthracis. The series is described as follows: Antimicrobial activity against Bacillus anthracis infected mouse spore inhalation anthrax model assessed as survival rate at 50 mg/kg, iv administered as single dose treated 42 hrs postinfection. In kind it is functional.
Series [43] relates to Bacillus anthracis. Briefly: Antimicrobial activity against Bacillus anthracis infected mouse spore inhalation anthrax model assessed as survival rate at 50 mg/kg, iv administered as single dose treated 14 days before infection measured on 22 days postinfection. Format: functional.
Series [44] concerns Bacillus anthracis. The series is described as follows: Antimicrobial activity against Bacillus anthracis infected mouse spore inhalation anthrax model assessed as survival rate at 50 mg/kg, iv administered as single dose treated 24 hrs before infection measured on 33 days postinfection. In kind it is functional.

Take `CC1(C)S[C@@H]2[C@H](NC(=O)Cc3ccccc3)C(=O)N2[C@H]1C(=O)O` [PENICILLIN G]: the MIC is over 60 ng/mL in series [1] and 8 ng/mL (≈ 23.9 nM) in series [3]. Further, the Ratio in [2] is given as over 8.

Turning to `CN[C@H](CC(C)C)C(=O)N[C@H]1C(=O)N[C@@H](CC(N)=O)C(=O)N[C@H]2C(=O)N[C@H]3C(=O)N[C@H](C(=O)N[C@H](C(=O)O)c4cc(O)cc(O)c4-c4cc3ccc4O)[C@H](O[C@H]3C[C@](C)(N)[C@@H](O)[C@H](C)O3)c3ccc(c(Cl)c3)Oc3cc2cc(c3O[C@@H]2O[C@H](CO)[C@@H](O)[C@H](O)[C@H]2O[C@H]2C[C@](C)(NCc3ccc(-c4ccc(Cl)cc4)cc3)[C@@H](O)[C@H](C)O2)Oc2ccc(cc2Cl)[C@H]1O` [ORITAVANCIN], the survival at 50 mg/kg in series [4] came to 100%; in [15], 90%; in series [34], 20%; in series [42], 55%; in series [43] it was 100%; in series [44], 100%. Further, in series [5], the Activity amounted to 100%. Further, the log10cfu is 740 in series [6]; 35000 in series [11]; 28000 in series [12]; 20300 in series [13]; 1980 in [14]; 63000 in series [16]. The log10cfu turned out to be 35000 in series [17]; 1680 in series [20]; 2520 in series [23]; 36800 in series [24]; 36100 in [27]; 18200 in [29]. Besides, the log10cfu in [33] is given as 51000; in [39], 29500; in [40], 65000. The MIC90 in series [7] came to 120 ng/mL. In addition, the MIC in [8] came out at 15 ng/mL; in series [1], 8 ng/mL (≈ 4.46 nM); in series [3], 4 ng/mL (≈ 2.23 nM). The results for the fAUC in series [9], in series [10] and in series [35] were 61000 ng·h/mL, 54000 ng·h/mL and 1900 ng·h/mL, respectively. For the same compound, in series [18], the survival at 5 mg/kg amounted to 40%. Moreover, the Cmax_unbound in [19] is 6100 ng/mL; in [41], 17000 ng/mL. The survival at 3 mg/kg in series [21] was found to be 100%. The Ratio in [2] worked out at 1; in series [38] it was 16. The survival at 10 mg/kg was found to be 100% in series [22], 50% in series [25] and 90% in [26]. Besides, the ED50 in series [28] turned out to be 1.2 mg/kg. Moreover, the survival at 15 mg/kg in series [30] turned out to be 70%. Moreover, the survival at 30 mg/kg in series [31] is 100%. The survival at 0.3 mg/kg in [32] amounted to 30%. In [36], the survival at 0.1 mg/kg was found to be 0%. The survival at 1 mg/kg in series [37] is 50%.
